The text below walks through data of ChEMBL document CHEMBL1157655, “Design and synthesis of novel series of pyrrole based chemotypes and their evaluation as selective aldose reductase inhibitors. A case of bioisosterism between a carboxylic acid moiety and that of a tetrazole” (Bioorg Med Chem, 2010).

In test [1] the target is Aldo-keto reductase family 1 member B1 (Rattus norvegicus, UniProt P07943). The test is described as follows: Inhibition of aldose reductase in Fischer-344 rat lens homogenate by spectrometric analysis.
A short description of test [2]: Antioxidant activity against AAPH-induced lipid peroxidation in unilamellar DOPC liposomes after 80 mins by thiocyanate reagent method. Format: functional. Summed up:
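DOPC unilamellar liposomes (final 0.8 mM, phosphate buffer 20 mM pH 7.4) incubated with test compound (10–300 µM range stated) and AAPH (final 10 mM) at 50 °C for 80 min. Aliquots extracted with ice-cold CHCl3/MeOH (2:1) containing BHT. Lipid hydroperoxide determined by thiocyanate method, absorbance at 500 nm, quantified against cumene hydroperoxide calibration curve. Triplicate.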

The subject of test [3] is Radical scavenging activity. The test is described as follows: Antioxidant activity assessed as DPPH radical scavenging activity at 0.2 mM. Format: functional. The procedure, abridged: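 Compounds in absolute ethanol added to an equal volume of ethanolic DPPH to give final 0.2–0.0125 mM compound and 0.2 mM DPPH. Continual absorbance decrease at 517 nm followed. Trolox reference. Triplicate.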

The target in test [4] is T1, Aldo-keto reductase family 1 member A1 (Rattus norvegicus) (UniProt P51635).
T1 sequence (whole entry): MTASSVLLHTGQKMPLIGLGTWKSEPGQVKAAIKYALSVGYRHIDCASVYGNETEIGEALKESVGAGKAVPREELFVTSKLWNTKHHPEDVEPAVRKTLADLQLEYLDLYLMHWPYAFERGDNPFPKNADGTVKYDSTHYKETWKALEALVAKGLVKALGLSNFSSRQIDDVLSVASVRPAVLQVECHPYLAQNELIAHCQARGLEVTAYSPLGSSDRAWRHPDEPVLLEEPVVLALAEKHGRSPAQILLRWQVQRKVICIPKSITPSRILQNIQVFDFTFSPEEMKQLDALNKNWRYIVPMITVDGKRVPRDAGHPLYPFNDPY
The test is described as follows: Inhibition of rat kidney aldehyde reductase at 0.1 mM after 20 mins by spectrometric analysis.

Test [5] concerns the target Aldo-keto reductase family 1 member B1 (Rattus norvegicus) (UniProt P07943). The test is described as follows: Inhibition of aldose reductase in Fischer-344 rat lens homogenate at 0.1 mM by spectrometric analysis.

SMILES strings stand for the structures. pIC50: −log10 of the molar value. Bounds are passed on as bounds.

For the compound `O=C(c1ccccc1)c1ccn(-c2nn[nH]n2)c1`, the results for the pIC50 in test [1] and in test [2] were 4.74 and < 3.52, respectively. In test [3], the Activity amounted to 10%. In test [4], this compound yielded an inhibition of 18%.
Turning to `O=C(O)CCCn1ccc(C(=O)c2ccccc2)c1`, the pIC50 in test [1] is 5.22. In addition, in test [4], the inhibition came to 22%.
For `O=C(O)CCn1ccc(C(=O)c2ccccc2)c1` the same measures were 5.01 and 20%.
In the case of `O=C(O)Cn1ccc(C(=O)c2ccccc2)c1`, the pIC50 in test [2] is < 3.52. For the same compound, in test [3], the Activity came to 10%. The inhibition in test [4] is 34%.
As to `O=C(c1ccccc1)c1ccn(Cc2nn[nH]n2)c1`, the values for the inhibition in test [5] and in test [4] were 40% and 23%, respectively.
As to `O=C(c1ccccc1)c1cccn1-c1nn[nH]n1`, the pIC50 in test [1] is 4.70; in test [2], < 3.52. Also, the Activity in test [3] came to 10%. The same compound yielded an inhibition in test [4] of 18%.
As for `O=C(c1ccccc1)c1ccn(CCc2nn[nH]n2)c1`, the inhibition came out at 6% in test [5] and 41% in test [4].
Take `O=C(c1ccccc1)c1ccn(CCCc2nn[nH]n2)c1`: the inhibition in test [5] came out at 41%; in test [4] it was 35%.
`Cc1c(C)c2c(c(C)c1O)CCC(C)(C(=O)O)O2` (stereo not drawn) [TROLOX] gave a pIC50 in test [2] of 4.03. For the same compound, in test [3], the Activity came out at 98%.

For orientation: pIC50 means the IC50 on a negative log10 scale, so that one unit is a factor of ten. A low value points to a large IC50. For orientation: inhibition means the percentage by which the read-out fell short of the control. A higher inhibition goes with strong suppression.
